These results are taken from ChEMBL document CHEMBL1122182, “Structure-activity studies on the C-terminal amide of substance P” (1982).

What all share (type): functional
The species named for test [1] is Cavia porcellus. The experiment in a line: In vitro relative affinity was measured in guinea pig ileum. In a few lines:
(§1)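 Contraction of isolated guinea pig ileum. Peptide solutions were prepared and used the same day, then discarded. Responses were expressed as pD2, intrinsic activity (αE) and relative affinity.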

For test [2], the species on record is Cavia porcellus. The test is described as follows: In vitro intrinsic activity was measured in guinea pig ileum. The method in brief: as §1
Test [3] is filed under the species Cavia porcellus. The test is described as follows: In vitro (pD2) the negative log of the dose which causes half-maximal contraction was measured in guinea pig ileum. In a few lines: as §1
The subject of the next test is Rattus norvegicus. The test is described as follows: In vivo relative blood pressure potency was measured in rat.

Molecules are shown by their SMILES. Where a SMILES comes first, the peptide text is derived from it. [ ]: non-standard residue; d: D form. The star is where a group is joined. Nle = CCCC[C@H](N)C(=O)O; NEt2 = CCN(CC)*; X1 = CN(C)N*; NHNH2 = NN* A value given as a limit tells only on which side of the number the result lay.

In the test filed under Cavia porcellus [1], `CSCC[C@H](NC(=O)[C@H](CC(C)C)NC(=O)CNC(=O)[C@H](Cc1ccccc1)NC(=O)[C@H](Cc1ccccc1)NC(=O)[C@H](CCC(N)=O)NC(=O)[C@@H](N)CCC(N)=O)C(N)=O` (H-QQFFGLM-NH2) displayed an RA of 100%. The Activity in the test filed under Cavia porcellus [2] was 1. In the test listed under Cavia porcellus [3], this molecule returned a pD2 of 8.77. Moreover, the RBP in the test with Rattus norvegicus is recorded as 100%.

Molecule `CNC(=O)[C@H](CCSC)NC(=O)[C@H](CC(C)C)NC(=O)CNC(=O)[C@H](Cc1ccccc1)NC(=O)[C@H](Cc1ccccc1)NC(=O)[C@H](CCC(N)=O)NC(=O)[C@@H](N)CCC(N)=O` (H-QQFFGLM-NHMe) displayed an RA in the test filed under Cavia porcellus [1] of 1%. This molecule gave an Activity in the test listed under Cavia porcellus [2] of 0.85. Also, the pD2 in the test listed under Cavia porcellus [3] is recorded as 6.77. Besides, the RBP with Rattus norvegicus amounted to 5%.

Turning to `CSCC[C@H](NC(=O)[C@H](CC(C)C)NC(=O)CNC(=O)[C@H](Cc1ccccc1)NC(=O)[C@H](Cc1ccccc1)NC(=O)[C@H](CCC(N)=O)NC(=O)[C@@H](N)CCC(N)=O)C(=O)NN` (H-QQFFGLM-NHNH2), the RA in the test filed under Cavia porcellus [1] is given as 1%. This molecule also yielded an Activity in the test listed under Cavia porcellus [2] of 1. In the test listed under Cavia porcellus [3], the pD2 was 6.8. This molecule also returned an RBP with Rattus norvegicus of 0.4%.

Take `CSCC[C@H](NC(=O)[C@H](CC(C)C)NC(=O)CNC(=O)[C@H](Cc1ccccc1)NC(=O)[C@H](Cc1ccccc1)NC(=O)[C@H](CCC(N)=O)NC(=O)[C@@H](N)CCC(N)=O)C(=O)N(C)C` (H-QQFFGLM-NMe2): the RA in the test listed under Cavia porcellus [1] was under 0.01%. The RBP with Rattus norvegicus is on record as 0.2%.

`COC(=O)[C@H](CCSC)NC(=O)[C@H](CC(C)C)NC(=O)CNC(=O)[C@H](Cc1ccccc1)NC(=O)[C@H](Cc1ccccc1)NC(=O)[C@H](CCC(N)=O)NC(=O)[C@@H](N)CCC(N)=O` (H-QQFFGLM-OMe) returned an RA in the test filed under Cavia porcellus [1] of 3.37%. In the test listed under Cavia porcellus [2], this molecule showed an Activity of 1. Also, the pD2 in the test filed under Cavia porcellus [3] worked out at 7.3. In the test with Rattus norvegicus, this molecule had an RBP of 1%.

With `CSCC[C@H](NC(=O)[C@H](CC(C)C)NC(=O)CNC(=O)[C@H](Cc1ccccc1)NC(=O)[C@H](Cc1ccccc1)NC(=O)[C@H](CCC(N)=O)NC(=O)[C@@H](N)CCC(N)=O)C(=O)NN(C)C` (H-QQFFGLM-X1), the RA in the test listed under Cavia porcellus [1] is reported as 0.53%. The same molecule had a pD2 in the test filed under Cavia porcellus [3] of 6.6. The RBP in the test on Rattus norvegicus is recorded as under 0.05%.

Take `CCCC[C@H](NC(=O)[C@H](CC(C)C)NC(=O)CNC(=O)[C@H](Cc1ccccc1)NC(=O)[C@H](Cc1ccccc1)NC(=O)[C@H](CCC(N)=O)NC(=O)[C@@H](N)CCC(N)=O)C(=O)N(CC)CC` (H-QQFFGL[Nle]-NEt2): the RA in the test listed under Cavia porcellus [1] was found to be 1.3%. Also, the Activity in the test filed under Cavia porcellus [2] amounted to 1. For the same molecule, the pD2 in the test listed under Cavia porcellus [3] was 6.03. In the test with Rattus norvegicus, this molecule showed an RBP of 0.2%.

With `CCCC[C@H](NC(=O)[C@H](CC(C)C)NC(=O)CNC(=O)[C@H](Cc1ccccc1)NC(=O)[C@H](Cc1ccccc1)NC(=O)[C@H](CCC(N)=O)NC(=O)[C@@H](N)CCC(N)=O)C(N)=O` (H-QQFFGL[Nle]-NH2), the Activity in the test listed under Cavia porcellus [2] is 1. In the test filed under Cavia porcellus [3], this molecule came in with a pD2 of 7.93.

In the test listed under Cavia porcellus [1], `CCCC[C@H](NC(=O)[C@H](CC(C)C)NC(=O)CNC(=O)[C@H](Cc1ccccc1)NC(=O)[C@H](Cc1ccccc1)NC(=O)[C@H](CCC(N)=O)NC(=O)[C@@H](N)CCC(N)=O)C(=O)NN` (H-QQFFGL[Nle]-NHNH2) came in with an RA of 5%. In addition, the Activity in the test filed under Cavia porcellus [2] is 1. Moreover, the pD2 in the test filed under Cavia porcellus [3] is 6.63. Further, in the test on Rattus norvegicus, the RBP is reported as 5.2%.

In the test listed under Cavia porcellus [1], `CCCC[C@H](NC(=O)[C@H](CC(C)C)NC(=O)CNC(=O)[C@H](Cc1ccccc1)NC(=O)[C@H](Cc1ccccc1)NC(=O)[C@H](CCC(N)=O)NC(=O)[C@@H](N)CCC(N)=O)C(=O)O` (H-QQFFGL[Nle]-OH) showed an RA of 2.6%. In the test listed under Cavia porcellus [2], this molecule displayed an Activity of 1. For the same molecule, the pD2 in the test listed under Cavia porcellus [3] turned out to be 6.34. The same molecule came in with an RBP with Rattus norvegicus of 1.5%.

The molecule `CCCC[C@H](NC(=O)[C@H](CC(C)C)NC(=O)CNC(=O)[C@H](Cc1ccccc1)NC(=O)[C@H](Cc1ccccc1)NC(=O)[C@H](CCC(N)=O)NC(=O)[C@@H](N)CCC(N)=O)C(=O)OC` (H-QQFFGL[Nle]-OMe) had an RA in the test filed under Cavia porcellus [1] of 3.5%. In the test filed under Cavia porcellus [2], this molecule gave an Activity of 1. The pD2 in the test filed under Cavia porcellus [3] is on record as 6.47. In addition, the RBP in the test with Rattus norvegicus is given as 1.5%.
